{"data": "Assay results of several laboratories", "technique": "broth dilution", "note": "Compare with care: the assays were run in different laboratories."}
{"Compound": "O=C1O[C@H]2[C@@H]3OC(=O)c4cc(O)c(O)c(O)c4-c4c(O)c(O)c5oc(=O)c6c(c(O)c(O)c7oc(=O)c4c5c76)-c4c(cc(O)c(O)c4O)C(=O)OC[C@H]3OC(O)[C@@H]2OC(=O)c2cc(O)c(O)c(O)c2-c2c1cc(O)c(O)c2O (mixture of isomers)", "organism": "Streptococcus sobrinus", "effect on": "microbial killing", "endpoint": "MBC", "value": "200 µg/mL"}
{"Compound": "O=C(Nc1ccccc1)c1ccc(COC(Cn2ccnc2)c2ccc(Cl)cc2Cl)cc1 (centres unmarked)", "organism": "Lodderomyces parapsilosis", "effect on": "microbial growth", "endpoint": "MIC80", "value": "0.125 µg/mL"}
{"Compound": "C/C(=N\\N=C(/C)c1c(O)c2ccccc2oc1=O)c1c(O)c2ccccc2oc1=O", "organism": "Aspergillus niger", "effect on": "microbial growth", "time": "48 h", "endpoint": "MIC", "value": "125 µg/mL"}
{"Compound": "C[C@@H]1O[C@@H]1P(=O)(O)O", "organism": "Neisseria gonorrhoeae", "effect on": "microbial growth", "strain": "ATCC49226", "endpoint": "MIC", "value": "31.2 µg/mL"}
{"Compound": "Cc1ccc(NC(=O)c2ccc(COC(Cn3ccnc3)c3ccc(Cl)cc3Cl)cc2)cc1 (centres unmarked)", "organism": "Lodderomyces parapsilosis", "effect on": "microbial growth", "endpoint": "MIC80", "value": "0.06 µg/mL"}
{"Compound": "C[C@@H]1O[C@@H](OC[C@H]2O[C@@H](Oc3c(-c4ccc(O)c(O)c4)oc4cc(O)cc(O)c4c3=O)[C@H](O)[C@@H](O)[C@@H]2O)[C@H](O)[C@H](O)[C@H]1O", "organism": "Streptococcus sobrinus", "effect on": "microbial killing", "endpoint": "MBC", "value": "400 µg/mL"}
{"Compound": "O=C(Nc1ccc2ccccc2c1)c1ccc(COC(Cn2ccnc2)c2ccc(Cl)cc2Cl)cc1 (centres unmarked)", "organism": "Lodderomyces parapsilosis", "effect on": "microbial growth", "endpoint": "MIC80", "value": "32 µg/mL"}
{"Compound": "C/C(=N\\NC(=O)/N=C(\\C)c1c(O)c2ccccc2oc1=O)c1c(O)c2ccccc2oc1=O", "organism": "Aspergillus niger", "effect on": "microbial growth", "time": "48 h", "endpoint": "MIC", "value": "125 µg/mL"}
{"Compound": "Clc1ccc(COC(Cn2ccnc2)c2ccc(Cl)cc2Cl)c(Cl)c1 (centres unmarked)", "organism": "Lodderomyces parapsilosis", "effect on": "microbial growth", "endpoint": "MIC80", "value": "0.06 µg/mL"}
{"Compound": "C/C(=N\\CCNCC/N=C(\\C)c1c(O)c2ccccc2oc1=O)c1c(O)c2ccccc2oc1=O", "organism": "Aspergillus niger", "effect on": "microbial growth", "time": "48 h", "endpoint": "MIC", "value": "62.5 µg/mL"}
{"Compound": "O=c1oc2c(O)c(O)cc3c(=O)oc4c(O)c(O)cc1c4c23", "organism": "Streptococcus sobrinus", "effect on": "microbial killing", "endpoint": "MBC", "value": "200 µg/mL"}
{"Compound": "O=C(Nc1ccc2cccnc2c1)c1ccc(COC(Cn2ccnc2)c2ccc(Cl)cc2Cl)cc1 (centres unmarked)", "organism": "Lodderomyces parapsilosis", "effect on": "microbial growth", "endpoint": "MIC80", "value": "2 µg/mL"}
{"Compound": "CC1CCC(C(C)C)C(OC2=C(Cl)C(=O)c3ccccc3C2=O)C1 (centres unmarked)", "organism": "Aspergillus niger", "effect on": "microbial growth", "endpoint": "MIC", "value": "12 µg/mL"}
{"Compound": "O=C(Nc1ccc2[nH]ccc2c1)c1ccc(COC(Cn2ccnc2)c2ccc(Cl)cc2Cl)cc1 (centres unmarked)", "organism": "Lodderomyces parapsilosis", "effect on": "microbial growth", "endpoint": "MIC80", "value": "32 µg/mL"}
{"Compound": "O=C1OC[C@H]2OC(O)[C@H](O)[C@@H](O)[C@@H]2OC(=O)c2cc(O)c(O)c(O)c2-c2c(O)c(O)c3oc(=O)c4c(c(O)c(O)c5oc(=O)c2c3c54)-c2c1cc(O)c(O)c2O (mixture of isomers)", "organism": "Streptococcus sobrinus", "effect on": "microbial growth", "time": "24 h", "endpoint": "MIC", "value": "100 µg/mL"}
{"Compound": "Cc1ccc(C(C)C)c(OC2=C(Cl)C(=O)c3ccccc3C2=O)c1", "organism": "Aspergillus niger", "effect on": "microbial growth", "endpoint": "MIC", "value": "10 µg/mL"}
{"Compound": "CC(=O)N1CCN(c2ccc(OCC3COC(Cn4ccnc4)(c4ccc(Cl)cc4Cl)O3)cc2)CC1 (centres unmarked)", "organism": "Aspergillus niger", "effect on": "microbial growth", "time": "48 h", "endpoint": "MIC", "value": "7.8 µg/mL"}
{"Compound": "Oc1cc(O)c2c(c1)O[C@H](c1cc(O)c(O)c(O)c1)[C@@H](O)C2", "organism": "Streptococcus sobrinus", "effect on": "microbial growth", "time": "24 h", "endpoint": "MIC", "value": "100 µg/mL"}
{"Compound": "C/C(=N\\CCNCCNCC/N=C(\\C)c1c(O)c2ccccc2oc1=O)c1c(O)c2ccccc2oc1=O", "organism": "Aspergillus niger", "effect on": "microbial growth", "time": "48 h", "endpoint": "MIC", "value": "31.2 µg/mL"}
{"Compound": "O=C(O[C@@H]1O[C@@H]2COC(=O)c3cc(O)c(O)c(O)c3-c3c(cc(O)c(O)c3O)C(=O)O[C@H]([C@H]1O)[C@@H]2O)c1cc(O)c(O)c(O)c1", "organism": "Streptococcus sobrinus", "effect on": "microbial killing", "endpoint": "MBC", "value": "400 µg/mL"}
